Measured values taken from ChEMBL document CHEMBL1127493, “Glycylcyclines. 1. A new generation of potent antibacterial agents through modification of 9-aminotetracyclines” (1994).
In brackets after ≈: the same amount, converted by molar mass.

Columns and labels:
Assay type in all cases: functional
Staphylococcus aureus [1] = test: In vitro minimum inhibitory concentration against Staphylococcus aureus UBMS 88-7 (tet K efflux).
Outline: (§1)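 Agar dilution on Mueller–Hinton II agar; inoculum (1-5) × 10^5 CFU/mL; antibiotic concentrations 32–0.004 µg/mL; plates incubated 18 h at 35 °C in forced-air incubator. MIC taken as lowest concentration inhibiting growth of the test organism (tetracycline-sensitive and tetracycline-resistant strains).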

Escherichia coli [2] = test: In vitro minimum inhibitory concentration against Escherichia coli J3272 (tet C efflux).; outline: as §1
Staphylococcus aureus [3] = test: In vitro minimum inhibitory concentration against Staphylococcus aureus UBMS 90-3 (sensitive).; outline: as §1
Escherichia coli [4] = test: In vitro minimum inhibitory concentration against Escherichia coli UBMS 90-4 (tet M ribosomal protection).; outline: as §1
Escherichia coli [5] = test: In vitro minimum inhibitory concentration against Escherichia coli UBMS 90-5 (sensitive).; outline: as §1
Escherichia coli [6] = test: In vitro minimum inhibitory concentration against Escherichia coli PRP-1 (tet A efflux).; outline: as §1
Escherichia coli [7] = test: In vitro minimum inhibitory concentration against Escherichia coli UBMS 88-1 (tet B efflux).; outline: as §1
Enterococcus faecalis = test: In vitro minimum inhibitory concentration against Enterococcus faecalis ATCC 29212.; outline: as §1
Staphylococcus aureus [8] = test: In vitro minimum inhibitory concentration against Staphylococcus aureus smith (sensitive).; outline: as §1
Staphylococcus aureus [9] = test: In vitro minimum inhibitory concentration against Staphylococcus aureus UBMS 90-1 (tet M ribosomal protection).; outline: as §1
Escherichia coli [10] = test: In vitro minimum inhibitory concentration against Escherichia coli J3272 (tet D efflux).; outline: as §1

Compound	MIC (Staphylococcus aureus [1]) [µg/mL]	MIC (Escherichia coli [2]) [µg/mL]	MIC (Staphylococcus aureus [3]) [µg/mL]	MIC (Escherichia coli [4]) [µg/mL]	MIC (Escherichia coli [5]) [µg/mL]	MIC (Escherichia coli [6]) [µg/mL]	MIC (Escherichia coli [7]) [µg/mL]	MIC (Enterococcus faecalis) [µg/mL]	MIC (Staphylococcus aureus [8]) [µg/mL]	MIC (Staphylococcus aureus [9]) [µg/mL]	MIC (Escherichia coli [10]) [µg/mL]
CCN(CC)c1cc(NC(C)=O)c(O)c2c1CC1CC3[C@H](N(C)C)C(=O)C(C(N)=O)=C(O)[C@@]3(O)C(=O)C1=C2O (stereo partly drawn)	2 (≈ 3.69 µM)	> 32	0.12 (≈ 0.221 µM)	32 (≈ 59 µM)	32 (≈ 59 µM)	> 32	32 (≈ 59 µM)	0.25 (≈ 0.461 µM)	0.12 (≈ 0.221 µM)	2 (≈ 3.69 µM)	
CC(=O)Nc1ccc2c(c1O)C(O)=C1C(=O)[C@]3(O)C(O)=C(C(N)=O)C(=O)[C@@H](N(C)C)C3CC1C2.O=S(=O)(O)O (stereo partly drawn)	32	> 32	0.12	8	8	> 32	> 32	0.25	0.12	2	0.5
CN(C)c1cc(NC(=O)CN)c(O)c2c1CC1CC3[C@H](N(C)C)C(=O)C(C(N)=O)=C(O)[C@@]3(O)C(=O)C1=C2O.O=C(O)C(F)(F)F (stereo partly drawn)	> 32	32	0.5	1	2	32	2	0.25	1	2	2
CN(C)[C@@H]1C(=O)C(C(N)=O)=C(O)[C@@]2(O)C(=O)C3=C(O)c4c(ccc(N)c4O)CC3CC12.O=S(=O)(O)O (stereo partly drawn)	4	> 32	< 0.015	16	1	32	> 32	0.5	0.03	8	
CC(=O)Nc1cc(N(C)C)c2c(c1O)C(O)=C1C(=O)[C@]3(O)C(O)=C(C(N)=O)C(=O)[C@@H](N(C)C)C3CC1C2 (stereo partly drawn)	8 (≈ 15.5 µM)	> 32	0.25 (≈ 0.486 µM)	4 (≈ 7.77 µM)	8 (≈ 15.5 µM)	> 32	> 32	0.25 (≈ 0.486 µM)	0.25 (≈ 0.486 µM)	1 (≈ 1.94 µM)	
CC(=O)Nc1cc(I)c2c(c1O)C(O)=C1C(=O)[C@]3(O)C(O)=C(C(N)=O)C(=O)[C@@H](N(C)C)C3CC1C2.O=S(=O)(O)O (stereo partly drawn)	16	> 128	0.12	> 128	16	> 128	> 128	0.25	0.12	1	
CN(C)CC(=O)Nc1cc(I)c2c(c1O)C(=O)C1=C(O)[C@]3(O)C(O)=C(C(N)=O)C(=O)[C@@H](N(C)C)C3CC1C2.Cl (stereo partly drawn)	4	4	0.12	1	2	8	1	0.06	0.25	0.5	0.5
CCN(CC)c1cc(N)c(O)c2c1CC1CC3[C@H](N(C)C)C(=O)C(C(N)=O)=C(O)[C@@]3(O)C(=O)C1=C2O.Cl (stereo partly drawn)	0.06	4	0.03	32	1	2	2	0.12	0.03	2	
CN(C)[C@@H]1C(=O)C(C(N)=O)=C(O)[C@@]2(O)C(=O)C3=C(O)c4c(ccc(NC=O)c4O)CC3CC12.O=S(=O)(O)O (stereo partly drawn)	> 32	> 32	< 0.015	1	0.25	> 32	32	0.06	0.03	1	
CN(C)CC(=O)Nc1cc(N(C)C)c2c(c1O)C(=O)C1=C(O)[C@]3(O)C(O)=C(C(N)=O)C(=O)[C@@H](N(C)C)C3CC1C2.Cl (stereo partly drawn)	2	1	0.06	0.25	0.25	2	0.25	0.06	0.12	0.25	0.12
CCN(CC)c1cc(NC(=O)CN(C)C)c(O)c2c1CC1CC3[C@H](N(C)C)C(=O)C(C(N)=O)=C(O)[C@@]3(O)C(=O)C1=C2O.Cl (stereo partly drawn)	1	4	0.5	1	1	4	1	0.25	0.5	0.5	0.5
CN(C)[C@@H]1C(=O)C(C(N)=O)=C(O)[C@@]2(O)C(=O)C3=C(O)c4c(O)c(N)cc(I)c4CC3CC12.O=S(=O)(O)O (stereo partly drawn)	0.5	> 32	0.03	> 32	4	> 32	> 32	0.12	< 0.015	0.5	
CN(C)c1cc(NC=O)c(O)c2c1CC1CC3[C@H](N(C)C)C(=O)C(C(N)=O)=C(O)[C@@]3(O)C(=O)C1=C2O (stereo partly drawn)	4 (≈ 7.99 µM)	> 32	0.03 (≈ 0.0599 µM)	1 (≈ 2 µM)	0.25 (≈ 0.499 µM)	16 (≈ 32 µM)	> 32	0.03 (≈ 0.0599 µM)	0.03 (≈ 0.0599 µM)	0.06 (≈ 0.12 µM)	8 (≈ 16 µM)
CN(C)c1cc(N)c(O)c2c1CC1CC3[C@H](N(C)C)C(=O)C(C(N)=O)=C(O)[C@@]3(O)C(=O)C1=C2O.Cl (stereo partly drawn)	0.25	16	0.06	8	0.5	4	32	0.25	0.06	0.5	8
CN(C)CC(=O)Nc1ccc2c(c1O)C(=O)C1=C(O)[C@]3(O)C(O)=C(C(N)=O)C(=O)[C@@H](N(C)C)C3CC1C2.Cl (stereo partly drawn)	1	0.5	0.06	0.12	0.12	1	0.25	0.03	0.12	0.12	0.12
CCN(CC)c1cc(NC=O)c(O)c2c1CC1CC3[C@H](N(C)C)C(=O)C(C(N)=O)=C(O)[C@@]3(O)C(=O)C1=C2O (stereo partly drawn)	0.25 (≈ 0.473 µM)	32 (≈ 60.5 µM)	0.03 (≈ 0.0568 µM)	8 (≈ 15.1 µM)	0.5 (≈ 0.946 µM)	32 (≈ 60.5 µM)	16 (≈ 30.3 µM)	0.06 (≈ 0.114 µM)	0.03 (≈ 0.0568 µM)	0.5 (≈ 0.946 µM)	
CN(C)[C@@H]1C(=O)C(C(N)=O)=C(O)[C@@]2(O)C(=O)C3=C(O)c4c(O)c(NC=O)cc(I)c4CC3CC12.O=S(=O)(O)O (stereo partly drawn)	16	> 32	0.03	32	0.5	> 32	> 32	0.25	0.03	4	
CN(C)c1ccc(O)c2c1C[C@H]1C[C@H]3[C@H](N(C)C)C(O)=C(C(N)=O)C(=O)[C@@]3(O)C(O)=C1C2=O [MINOCYCLINE]	0.25 (≈ 0.546 µM)	4 (≈ 8.74 µM)	0.12 (≈ 0.262 µM)	> 32	1 (≈ 2.19 µM)	4 (≈ 8.74 µM)	16 (≈ 35 µM)		0.12 (≈ 0.262 µM)	4 (≈ 8.74 µM)	8 (≈ 17.5 µM)
CN(C)[C@@H]1C(O)=C(C(N)=O)C(=O)[C@@]2(O)C(O)=C3C(=O)c4c(O)cccc4[C@@](C)(O)[C@H]3C[C@@H]12 [TETRACYCLINE]	> 32	> 32	0.25 (≈ 0.563 µM)	> 32	1 (≈ 2.25 µM)	32 (≈ 72 µM)	> 32		0.25 (≈ 0.563 µM)	> 32	32 (≈ 72 µM)
